Measurements of several laboratories.
Effect on: DPPH scavenging

Cc1ccc(C(C)C)cc1NC(=O)COC(=O)/C=C/c1ccccc1O — inhibition (100 µg/mL): 1.15%
COc1cc(C=CC(=O)CC(c2ccc([N+](=O)[O-])cc2)n2ccnc2)ccc1O (stereo not drawn) — inhibition (12.5 µg/mL): 37.1%
Cc1ccc(C(C)C)cc1NC(=O)COC(=O)/C=C/c1ccc(O)cc1 — inhibition (100 µg/mL): 8.51%
Oc1ccc(Br)cc1C=NCCN1CCOCC1 — inhibition (absorbance; 160 µM): 36.5%
CCN(O)N=Nc1ccc(S(=O)(=O)Nc2nccs2)cc1 — inhibition (absorbance; 20 µg/mL): 6.63%
Cc1ccc(C(C)C)cc1NC(=O)COC(=O)/C=C/c1ccccc1 — inhibition (100 µg/mL): 1.39%
COc1cc(C=Cc2cc(-c3ccc(N(C)C)cc3)nc(O)n2)ccc1O — inhibition (12.5 µg/mL): 39.4%
Cc1ccc(N(O)N=Nc2ccc(S(=O)(=O)Nc3cc(C)on3)cc2)cc1 — inhibition (absorbance; 240 µg/mL): 29.7%
O=C1O[C@H]([C@@H](O)CO)C(O)=C1O — inhibition (absorbance; 120 µM): 59%
Cc1ccc(C(C)C)cc1NC(=O)COC(=O)/C=C/c1ccc(Cl)cc1 — inhibition (100 µg/mL): 7.5%
Cc1ccc(N(O)N=Nc2ccc(S(=O)(=O)Nc3onc(C)c3C)cc2)cc1 — inhibition (absorbance; 300 µg/mL): 32.6%
COc1cc(C=Cc2cc(-c3ccccc3)nc(O)n2)ccc1O — inhibition (25 µg/mL): 50%
Cc1cc(NS(=O)(=O)c2ccc(N=NN(O)c3ccccc3)cc2)no1 — inhibition (absorbance; 20 µg/mL): 21.8%
Cc1ccc(C(C)C)cc1NC(=O)COC(=O)c1cc(O)cc(O)c1 — inhibition (100 µg/mL): 7.12%
CCCN(O)N=Nc1ccc(S(=O)(=O)Nc2cc(C)on2)cc1 — inhibition (absorbance; 180 µg/mL): 22.8%
COc1cc(C=CC(=O)CC(c2ccc(N(C)C)cc2)n2ccnc2)ccc1O (stereo not drawn) — inhibition (50 µg/mL): 65.2%
O=S(=O)(Nc1nccs1)c1ccc(N=NN(O)c2ccccc2)cc1 — inhibition (absorbance; 180 µg/mL): 34.2%
O=C1O[C@H]([C@@H](O)CO)C(O)=C1O — inhibition (50 µg/mL): 77.6%
